Compound activity deposited in PubChem BioAssay by several laboratories.
CHOP inhibitor = inhibitors of CHOP promoter induction, primary screen, cell-based, unfolded protein response, luciferase reporter; CHO-K1 CHOP-promoter luciferase, tunicamycin-induced, 15-18 h; inhibition, % at 10 µM; actives 3.8% (n = 220,000); AID 2732, 2010;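 active = compounds that reduced the stress-induced luciferase reporter signal by more than about 70% of percent inhibition, limit read from the data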;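 also: 0% = tunicamycin plus vehicle and 100% = wells without tunicamycin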
Cardio protect = cardioprotection against H2O2-induced cell death, primary screen, uHTS, H9c2 cells, ATPLite luminescence; H9c2 cardiomyocytes, H2O2 injury protection, 2 h; protection from H2O2 cell death, % at 20 µM; actives 0.63% (n = 360,000); AID 588492, 2011;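 active = compounds giving at least 50% protection of heart cells from peroxide-induced death in the single-dose screen, raw or plate-pattern-corrected value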;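 also: 0% = DMSO wells with peroxide and 100% = DMSO wells without peroxide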
iPSC survival up = enhancers of single-cell hiPSC survival, primary screen, ATPlite luminescence | 100% = ROCK inhibitor wells, 0% = DMSO | survival enhancement, % at 20 µM | actives 0.044% (n = 360,000) | AID 602274, 2012; in the data active = survival enhancement above about 18%;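 also: cells exposed to compounds for 16 hours before the ATP read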
CHOP UPR activ = activators of apoptotic CHOP UPR arm, primary screen, cell-based, CHO-CHOP luciferase reporter, luminescence, uHTS | actives 0.34% (n = 330,000) | UPR activation; percent of tunicamycin response over DMSO baseline | AID 449763, 2010 | activation, % at 10 µM;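 active = at 10 µM dose, activation of 40% or more, normalized to positive control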;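 also: 100% = tunicamycin at 10 µg/mL and 0% = DMSO alone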
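Test system: CHO-CHOP cells, stable luciferase reporter of PERK-eIF2a-CHOP signalling | Quantity: 500 CHO-CHOP cells per well | Buffer or medium: F12 plus 10% serum | Compound dosing: 10 µM single point, 0.5% DMSO | Schedule: 6 h compound treatment, 37 °C | Signal: Luciferase luminescence | Control set: Tunicamycin high control, DMSO low control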
XBP1 UPR activ = activators of adaptive XBP1 UPR arm, primary screen, cell-based, CHO-XBP1 luciferase reporter, luminescence, uHTS. IRE1-XBP1 UPR activation; percent of tunicamycin response, DMSO as zero. activation, % at 20 µM. actives 0.33% (n = 330,000);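 active = versus positive control, 20 µM dose yields 30% or more activation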;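 also: 100% = tunicamycin at 10 µg/mL and 0% = DMSO only wells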
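Material: CHO-XBP1 cells stably carrying IRE1-XBP1-driven luciferase reporter | Medium: F12 with 10% serum | Compound dosing: 20 µM single concentration, DMSO 1% | Incubation: Overnight seeding at 37 °C, 6 h compound treatment at 37 °C | Detection: Steady-Glo luminescence read | Read-out basis: % activation of reporter signal versus tunicamycin and DMSO controls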
XBP1 UPR conf = IRE1-XBP1 UPR arm activators, confirmation, cell-based, CHO-XBP1 luciferase reporter, luminescence, single concentration. shares compounds with XBP1 UPR activ. activation, % at 20 µM. actives 63% (n = 1,000);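 active = reporter signal at least 30% of the positive control's activation in two or more of four replicate wells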;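 also: plate controls were DMSO negative control for no effect and tunicamycin 10 µg/mL positive control for full effect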
* marks the source's active call; other numbers are inactive results. The entries come from a sample that favours hits as a whole.

Screening Cc1ccc(-c2n[nH]c(=O)c3ccccc23)c(C)c1 returned Cardio protect -4.8, iPSC survival up 0.0, CHOP UPR activ 0.6 and XBP1 UPR activ 1.1.
CCc1nc2c(OCC(N)=O)cccn2c1N(C)C(=O)c1cccs1 was read as Cardio protect 18.8 and iPSC survival up -1.2.
For Cc1ccc(O)c(NC(=S)NC(=O)Cc2ccc(Cl)cc2)c1 the results were Cardio protect 10.9, iPSC survival up -0.3, CHOP UPR activ -0.7, XBP1 UPR activ 52.1* and XBP1 UPR conf 85.7*.
Screening O=c1c2ccccc2nc(COc2ccccc2)n1/N=C/c1ccc(O)c(O)c1 returned CHOP inhibitor -7.5, Cardio protect 56.1*, iPSC survival up 0.3, CHOP UPR activ 3.1, XBP1 UPR activ 31.5* and XBP1 UPR conf 23.6.
Screening Cc1c(O)cc2c(c1O)C(=O)CC(c1ccccc1)O2 (stereo not given) returned CHOP inhibitor 13.7, Cardio protect -7.5, iPSC survival up 2.9, CHOP UPR activ 11.7, XBP1 UPR activ 121.2* and XBP1 UPR conf 172.9*.
COc1ccc(-c2csc(NC(=S)NC(=O)/C=C/c3ccccc3)n2)cc1Br was read as CHOP inhibitor -21.6, CHOP UPR activ 5.4, XBP1 UPR activ 160.3* and XBP1 UPR conf 250.2*.
CC(=O)c1cccc(NC(=S)N2CCN(CCN3C(=O)c4cccc5cccc(c45)C3=O)CC2)c1 was read as CHOP inhibitor -12.0, Cardio protect -5.4, iPSC survival up -0.4, CHOP UPR activ 36.0, XBP1 UPR activ 158.7* and XBP1 UPR conf -0.6.
Screening CCOC(=O)C1=C(C)N=c2s/c(=C3/C(=O)Nc4ccccc43)c(=O)n2C1c1ccc(C)cc1 (stereo not given) returned CHOP inhibitor 46.8, Cardio protect 4.3, iPSC survival up 11.2, CHOP UPR activ 2.1, XBP1 UPR activ 117.9* and XBP1 UPR conf 68.8*.
For Cc1ccc(Cl)cc1N1CCN(C(=O)c2ccc(NS(=O)(=O)c3c(C)noc3C)cc2)CC1 the results were CHOP inhibitor 51.2, Cardio protect -11.5, iPSC survival up -0.7, CHOP UPR activ 3.1 and XBP1 UPR activ -0.9.
`Cc1cc(NC(=O)c2cc(-c3ccncc3)nc3ccccc23)ccc1Br` gave Cardio protect -2.0, iPSC survival up 4.0, CHOP UPR activ 2.4, XBP1 UPR activ 65.9* and XBP1 UPR conf 44.0*.
`COc1ccc(OC)c(NC(=O)c2cc3oc4ccccc4c3cc2O)c1` gave CHOP inhibitor 28.3, Cardio protect -14.4, iPSC survival up -0.2, CHOP UPR activ 1.6, XBP1 UPR activ 36.8* and XBP1 UPR conf 5.9.
`Clc1ccc(NCc2cccnc2)c(Cl)c1` gave Cardio protect -0.6, iPSC survival up -0.6, CHOP UPR activ 0.4 and XBP1 UPR activ -0.9.
For N#Cc1ccc(-c2ccc(F)cc2)nc1Oc1ccc(Cl)c(Cl)c1 the results were CHOP inhibitor 31.1, Cardio protect -9.2, iPSC survival up 0.8, CHOP UPR activ 26.2, XBP1 UPR activ 37.7* and XBP1 UPR conf 6.0.
For CCCCN(C(=O)c1ccc(S(=O)(=O)N(C)C)cc1)c1ccccc1 the results were CHOP inhibitor 20.1, Cardio protect -8.2, iPSC survival up -0.5, CHOP UPR activ -1.8 and XBP1 UPR activ -0.6.
Screening CCC[C@@H](CNC)NC[C@H](Cc1ccccc1)NCCCCc1ccccc1 returned Cardio protect -11.2, iPSC survival up -3.2, CHOP UPR activ 9.7, XBP1 UPR activ 45.5* and XBP1 UPR conf 25.2.
`Cc1cccc2c1Sc1ccc(Cl)cc1CC2N1CCNCC1` (stereo not given) gave CHOP UPR activ 8.5, XBP1 UPR activ 31.2* and XBP1 UPR conf 36.6*.
`O=C1CC2(CCCC2)C(=O)N1CN1CCN(S(=O)(=O)c2cc(F)ccc2F)CC1` gave Cardio protect -3.2 and iPSC survival up -1.1.
For Cc1ccc2nc(-c3cccnc3)cc(C(=O)Nc3ccccc3[N+](=O)[O-])c2c1 the results were Cardio protect -2.7, iPSC survival up -0.4, CHOP UPR activ 1.1 and XBP1 UPR activ -3.1.
`O=C(Nc1nc(-c2cccnc2)cs1)c1cccc([N+](=O)[O-])c1` gave CHOP inhibitor 88.0*, Cardio protect -12.8, iPSC survival up 0.8, CHOP UPR activ 7.2, XBP1 UPR activ 31.3* and XBP1 UPR conf 11.5.
For COc1ccc(-c2nn3c(-c4ccccc4)nnc3s2)cc1 the results were CHOP inhibitor 60.1, Cardio protect 11.6, iPSC survival up -0.3, CHOP UPR activ 0.2 and XBP1 UPR activ 4.4.
`COc1ccccc1CN1CC(C(=O)NCC2(O)CCCCC2)CCC1=O` (stereo not given) gave Cardio protect 2.0 and iPSC survival up -1.4.
`Cc1ccc2oc(C(Cl)(Cl)Cl)cc(=O)c2c1` gave CHOP inhibitor 64.1, Cardio protect -7.4, iPSC survival up -3.6, CHOP UPR activ 6.7, XBP1 UPR activ 111.9* and XBP1 UPR conf 120.8*.
For COc1ccccc1C(O)c1ncc(-c2cccc(C(F)(F)F)c2)[nH]1 (stereo not given) the results were Cardio protect -4.8 and iPSC survival up -2.2.
`COc1nc(OCC#N)nc(N2CCCCC2)n1` gave CHOP inhibitor 5.4, Cardio protect 3.2, iPSC survival up -0.6, CHOP UPR activ -0.4 and XBP1 UPR activ -0.6.
For N#Cc1nc(COc2ccccc2F)oc1NCc1ccc(F)cc1 the results were CHOP inhibitor 50.1, Cardio protect -21.7, iPSC survival up 0.6, CHOP UPR activ 2.0 and XBP1 UPR activ 2.1.
For CC(C)(CN1CCCN(CC(C)(C)C(=O)O)C1=O)C(=O)O the results were Cardio protect 4.2 and iPSC survival up 0.7.
Nc1ccc2nc(-c3ccccc3)sc2c1 was read as CHOP inhibitor 62.7, Cardio protect -17.8, iPSC survival up -6.4, CHOP UPR activ -4.6 and XBP1 UPR activ -3.6.
Screening CCc1ccc2[nH]c3nc(SCC(=O)NCC4CCCO4)nnc3c2c1 (stereo not given) returned Cardio protect -0.5, iPSC survival up -0.7, CHOP UPR activ -1.3 and XBP1 UPR activ -1.7.
